PMC9290029 (ACS Medicinal Chemistry Letters, 2022)

What was measured:
human NHE3 = target: T1, human NHE3 (Homo sapiens, UniProt P48764); experiment: Cell-based human NHE3 inhibition assay; conditions: species not stated; data not shown
T1 sequence (P48764 26-834): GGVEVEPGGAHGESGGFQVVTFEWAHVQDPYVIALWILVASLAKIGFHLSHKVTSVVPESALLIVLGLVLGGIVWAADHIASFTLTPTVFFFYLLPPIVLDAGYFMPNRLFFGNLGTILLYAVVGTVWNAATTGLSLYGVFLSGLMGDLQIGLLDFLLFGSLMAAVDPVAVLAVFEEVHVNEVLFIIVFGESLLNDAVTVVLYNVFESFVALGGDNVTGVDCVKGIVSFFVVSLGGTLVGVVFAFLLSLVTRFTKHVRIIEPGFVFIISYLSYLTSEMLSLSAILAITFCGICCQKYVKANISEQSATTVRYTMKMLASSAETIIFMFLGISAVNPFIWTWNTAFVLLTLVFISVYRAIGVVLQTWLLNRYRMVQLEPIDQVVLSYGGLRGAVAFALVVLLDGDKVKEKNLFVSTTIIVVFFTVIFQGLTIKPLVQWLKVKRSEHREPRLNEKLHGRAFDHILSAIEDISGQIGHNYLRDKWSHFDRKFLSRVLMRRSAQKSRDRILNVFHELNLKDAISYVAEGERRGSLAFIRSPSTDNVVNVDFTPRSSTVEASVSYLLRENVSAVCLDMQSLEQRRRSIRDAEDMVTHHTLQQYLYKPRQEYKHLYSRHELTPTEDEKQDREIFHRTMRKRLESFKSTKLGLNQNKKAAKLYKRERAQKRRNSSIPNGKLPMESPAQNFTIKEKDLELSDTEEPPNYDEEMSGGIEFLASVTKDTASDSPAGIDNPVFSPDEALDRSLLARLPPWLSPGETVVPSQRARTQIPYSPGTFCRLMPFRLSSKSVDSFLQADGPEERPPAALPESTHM
Procedure, shortened: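 Cell deacidification assay in transfected opossum kidney cells overexpressing human or rat NHE3. Test compounds are applied across a dose range, and inhibition of intracellular pH recovery is followed with a pH-sensitive dye. Potency is reported as pIC50 for each species.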

Sprague Dawley rats = experiment: Rat stool and urine content, stool form scoring; type: in vivo; conditions: for Increase in stool water: criterion: 10% increase from control; for Stool water dose-response: oral 0.1–3.0 mg/kg, criterion: Yes
Procedure, shortened: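 Rats are dosed orally, 3 mg/kg for screening or 0.1, 0.3, 1.0 and 3.0 mg/kg for dose-response, then held in metabolic cages. Urine sodium reduction is measured at 16 h (n = 6 per group; mean ± SEM; one-way ANOVA with Dunnett's test versus vehicle). Stool form is scored 1 (normal) to 5 (watery), and fecal water is given as percent water by weight and percent of control.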

[1] = Pharmacokinetic assessments in rats; type: in vivo, Sprague Dawley rats; conditions: for metabolites detected in plasma (Cmax at 30 mpk): rats, oral; for AUC: male, Sprague-Dawley, rat, plasma, po
humans = conditions: clinical trials, cited from earlier work
[2] = test system: dialysis patients with hyperphosphatemia; conditions: cited from earlier work

In the case of `CN1Cc2c(Cl)cc(Cl)cc2[C@H](c2cccc(S(=O)(=O)NCCOCCOCCNC(=O)Nc3ccc(NC(=O)NCCOCCOCCNS(=O)(=O)c4cccc([C@@H]5CN(C)Cc6c(Cl)cc(Cl)cc65)c4)cc3)c2)C1` [Compound 26], the “inhibition in the cell assay (maximum reached)” value (human NHE3) is reported as < 100%, the “Increase in stool water” value (Sprague Dawley rats) is reported as “Yes” and the Stool water dose-response (Sprague Dawley rats) is reported as “Yes”. For the same compound, the “metabolites detected in plasma (Cmax at 30 mpk)” value [1] was “No metabolites detected”.
For `CN1Cc2c(Cl)cc(Cl)cc2C(c2cccc(S(=O)(=O)NCCOCCOCCOCCNC(=O)NCCOCCOCCOCCNS(=O)(=O)c3cccc(C4CN(C)Cc5c(Cl)cc(Cl)cc54)c3)c2)C1` (stereo not drawn) [Compound 38], the AUC ([1]; 1.8 mg/kg) was < 75 ng·h/mL.
With `CN1Cc2c(Cl)cc(Cl)cc2C(c2ccc(S(=O)(=O)NCCOCCOCCNC(=O)NCCOCCOCCNS(=O)(=O)c3ccc(C4CN(C)Cc5c(Cl)cc(Cl)cc54)cc3)cc2)C1` (stereo not drawn) [Compound 23] the AUC ([1]; 17 mg/kg) was < 8 ng·h/mL.
In the case of `CN1Cc2c(Cl)cc(Cl)cc2C(c2ccc(S(=O)(=O)NCCOCCOCCNC(=O)c3ccc(C(=O)NCCOCCOCCNS(=O)(=O)c4ccc(C5CN(C)Cc6c(Cl)cc(Cl)cc65)cc4)cc3)cc2)C1` (stereo not drawn) [Compound 21], the AUC ([1]; 23 mg/kg) is reported as < 8 ng·h/mL.
In the case of `CN1Cc2c(Cl)cc(Cl)cc2C(c2ccc(S(=O)(=O)NCCOCCOCCOCCNC(=O)NCCOCCOCCOCCNS(=O)(=O)c3ccc(C4CN(C)Cc5c(Cl)cc(Cl)cc54)cc3)cc2)C1` (stereo not drawn) [Compound 35], the AUC ([1]; 5.3 mg/kg) is reported as < 19 ng·h/mL.
With `CN1Cc2c(Cl)cc(Cl)cc2C(c2ccc(S(=O)(=O)NCCOCCOCCOCCNC(=O)c3ccc(C(=O)NCCOCCOCCOCCNS(=O)(=O)c4ccc(C5CN(C)Cc6c(Cl)cc(Cl)cc65)cc4)cc3)cc2)C1` (stereo not drawn) [Compound 37] the AUC ([1]; 19 mg/kg) was < 9 ng·h/mL.
For `CN1Cc2c(Cl)cc(Cl)cc2C(c2cccc(S(=O)(=O)NCCOCCOCCNC(=O)NCCOCCOCCNS(=O)(=O)c3cccc(C4CN(C)Cc5c(Cl)cc(Cl)cc54)c3)c2)C1` (stereo not drawn) [Compound 22], the AUC ([1]; 11 mg/kg) was < 19 ng·h/mL.
In the case of `CN1Cc2c(Cl)cc(Cl)cc2C(c2cccc(S(N)(=O)=O)c2)C1` (stereo not drawn) [Compound 1], the “pharmacodynamic (PD) effect in PK studies” value ([1]; Sprague–Dawley rats) is reported as “absence of a pharmacodynamic (PD) effect”.
For `CN1Cc2c(Cl)cc(Cl)cc2[C@H](c2cccc(S(=O)(=O)NCCOCCOCCNC(=O)NCCCCNC(=O)NCCOCCOCCNS(=O)(=O)c3cccc([C@@H]4CN(C)Cc5c(Cl)cc(Cl)cc54)c3)c2)C1` [Compound 28, tenapanor], the “Increase in stool water” value (Sprague Dawley rats) is given as “Yes”, the Stool water dose-response (Sprague Dawley rats) is given as “Yes” and the stool consistency (humans; versus the placebo) is given as “softened stool consistency in a dose-dependent manner”. The “stool frequency and weight” value (humans; versus the placebo) was “increased stool frequency and weight”, the plasma concentrations (humans; humans, below the quantification limit in >95% of all plasma samples) was < 0.5 ng/mL and the “plasma samples below the quantification limit (0.5 ng/mL)” value (humans; humans) was > 95%. The “metabolites detected in plasma (Cmax at 30 mpk)” value [1] was “No metabolites detected” and the serum phosphorus levels [2] was “lowered serum phosphorus levels”.
For `CN1Cc2c(Cl)cc(Cl)cc2C(c2cccc(S(=O)(=O)NCCOCCOCCOCCNC(=O)CCC(=O)NCCOCCOCCOCCNS(=O)(=O)c3cccc(C4CN(C)Cc5c(Cl)cc(Cl)cc54)c3)c2)C1` (stereo not drawn) [Compound 44], the AUC ([1]; 28 mg/kg) was < 8 ng·h/mL.
For `CN1Cc2c(Cl)cc(Cl)cc2C(c2cccc(S(=O)(=O)NCCOCCOCCNC(=O)c3ccc(C(=O)NCCOCCOCCNS(=O)(=O)c4cccc(C5CN(C)Cc6c(Cl)cc(Cl)cc65)c4)cc3)c2)C1` (stereo not drawn) [Compound 20], the AUC ([1]; 22 mg/kg) was < 8 ng·h/mL.
